Experimental data from ChEMBL document CHEMBL1132607, “Synthesis, pharmacological characterization, and molecular modeling of heterobicyclic amino acids related to (+)-2-aminobicyclo[3.1.0] hexane-2,6-dicarboxylic acid (LY354740): identification of two new potent, selective, and systemically active agonists for group II metabotropic glutamate receptors” (J Med Chem, 1999).

Key:
[1] = Ability to displace [3H]LY-341,495 binding to Group II Metabotropic glutamate receptor from rat forebrain
In short: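 Rat forebrain homogenates; displacement of the group II-selective radioligand [3H]LY341495. Where an IC50 below 100 µM could be determined, runs were in triplicate. Values are given as mean IC50 ± standard error.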

[2] = biological target: T1, Metabotropic glutamate receptor 3 (Homo sapiens, UniProt Q14832); test: Ability to displace [3H]LY-341,495 from recombinant human Metabotropic glutamate receptor 3 expressed in RGT cells.; format: cell-based
[3] = biological target: T2, Metabotropic glutamate receptor 2 (Homo sapiens, UniProt Q14416); test: Ability to displace [3H]LY-341,495 from recombinant human Metabotropic glutamate receptor 2 subtypes expressed in RGT cells.; format: cell-based
[4] = biological target: Glutamate receptor ionotropic, kainate; test: Ability to displace [3H]-KA binding to Ionotropic glutamate receptor kainate from rat forebrain
In short: (§1)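 Rat forebrain homogenates; displacement of [3H]kainic acid (kainate), [3H]AMPA (AMPA) or [3H]CGP39653 (NMDA) binding, tested up to 100 000 nM. Where an IC50 below 100 µM could be determined, runs were in triplicate. Values are given as mean IC50 ± standard error.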

[5] = biological target: T3, Glutamate receptor ionotropic, AMPA (Rattus norvegicus, UniProt P19490+P19491+P19492+P19493); test: Ability to displace [3H]AMPA binding to Ionotropic glutamate receptor AMPA from rat forebrain; in short: as §1
[6] = biological target: T2, Metabotropic glutamate receptor 2; test: Inhibition of forskolin stimulated cAMP production in RGT cells expressing recombinant human Metabotropic glutamate receptor 2; format: functional, cell-based
[7] = biological target: T1, Metabotropic glutamate receptor 3; test: Inhibition of forskolin stimulated cAMP production in RGT cells expressing recombinant human Metabotropic glutamate receptor 3; format: functional, cell-based
[8] = test system: Mus musculus; test: Effect on limbic seizures induced by ACPD in NIH Swiss mice 1 hr after systemic administration; format: functional; settings: Limbic system
In short: (§2)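 Male NIH Swiss mice received test agent ip 1, 2 or 4 h before unilateral intracerebral injection of (1S,3R)-ACPD (400 nmol). Controls received H2O ip before ic H2O or ACPD. Mice were watched after ACPD for limbic seizures (clonic forelimb contractions, rearing to a praying stance, loss of balance, falling). Scored as number seizing/number treated (n=10); ED50 calculated.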

[9] = test system: Mus musculus; test: Effect on limbic seizures induced by ACPD in NIH Swiss mice 2 hr after systemic administration; format: functional; settings: Limbic system; in short: as §2
[10] = test system: Mus musculus; test: Effect on limbic seizures induced by ACPD in NIH Swiss mice 4 hr after systemic administration; format: functional; settings: Limbic system; in short: as §2
[11] = test system: Mus musculus; test: Effect on limbic seizures induced by ACPD in NIH Swiss mice at 30 mg/kg dose 1 hr after systemic administration; format: functional, Limbic system; in short: as §2
[12] = test system: Mus musculus; test: Effect on limbic seizures induced by ACPD in NIH Swiss mice at 100 mg/kg dose 1 hr after systemic administration; format: functional, Limbic system; in short: as §2
[13] = Ability to displace [3H]CGP-39653 binding to N-methyl-D-aspartate glutamate receptor from rat forebrain; in short: as §1
[14] = biological target: Metabotropic glutamate receptor 4 (Homo sapiens, UniProt Q14833); test: Inhibition of forskolin stimulated cAMP production in RGT cells expressing recombinant human mGluR4a; format: functional, cell-based
In short: (§3)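 AV12-664 (RGT) cells co-expressing the GLAST glutamate transporter and one recombinant human mGlu receptor (mGlu1a, mGlu4a, mGlu5a, mGlu6, mGlu7a or mGlu8). Second-messenger response measured; agonist and antagonist modes tested, typically up to 10 000–100 000 nM. EC50 and Emax reported.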

[15] = biological target: Metabotropic glutamate receptor 5 (Homo sapiens, UniProt P41594); test: […] in RGT cells expressing recombinant human mGluR5a; format: functional, cell-based; in short: as §3
[16] = biological target: Metabotropic glutamate receptor 6 (Homo sapiens, UniProt O15303); test: Inhibition of forskolin stimulated cAMP production in RGT cells expressing recombinant human mGluR6; format: functional, cell-based; in short: as §3
[17] = biological target: Metabotropic glutamate receptor 7 (Homo sapiens, UniProt Q14831); test: Inhibition of forskolin stimulated cAMP production in RGT cells expressing recombinant human mGluR7; format: functional, cell-based; in short: as §3
[18] = biological target: Metabotropic glutamate receptor 1 (Homo sapiens, UniProt Q13255); test: […] in RGT cells expressing recombinant human mGluR1a; format: functional, cell-based; in short: as §3
[19] = biological target: Metabotropic glutamate receptor 8 (Homo sapiens, UniProt O00222); test: Inhibition of forskolin stimulated cAMP production in RGT cells expressing recombinant human mGluR8; format: functional, cell-based; in short: as §3
[20] = biological target: T3, Glutamate receptor ionotropic, AMPA; test: Binding affinity against Ionotropic glutamate receptor AMPA using [3H]AMPA as radioligand.; format: protein-complex assay; in short: as §1

Sequence of Metabotropic glutamate receptor 1 (Q13255 whole entry): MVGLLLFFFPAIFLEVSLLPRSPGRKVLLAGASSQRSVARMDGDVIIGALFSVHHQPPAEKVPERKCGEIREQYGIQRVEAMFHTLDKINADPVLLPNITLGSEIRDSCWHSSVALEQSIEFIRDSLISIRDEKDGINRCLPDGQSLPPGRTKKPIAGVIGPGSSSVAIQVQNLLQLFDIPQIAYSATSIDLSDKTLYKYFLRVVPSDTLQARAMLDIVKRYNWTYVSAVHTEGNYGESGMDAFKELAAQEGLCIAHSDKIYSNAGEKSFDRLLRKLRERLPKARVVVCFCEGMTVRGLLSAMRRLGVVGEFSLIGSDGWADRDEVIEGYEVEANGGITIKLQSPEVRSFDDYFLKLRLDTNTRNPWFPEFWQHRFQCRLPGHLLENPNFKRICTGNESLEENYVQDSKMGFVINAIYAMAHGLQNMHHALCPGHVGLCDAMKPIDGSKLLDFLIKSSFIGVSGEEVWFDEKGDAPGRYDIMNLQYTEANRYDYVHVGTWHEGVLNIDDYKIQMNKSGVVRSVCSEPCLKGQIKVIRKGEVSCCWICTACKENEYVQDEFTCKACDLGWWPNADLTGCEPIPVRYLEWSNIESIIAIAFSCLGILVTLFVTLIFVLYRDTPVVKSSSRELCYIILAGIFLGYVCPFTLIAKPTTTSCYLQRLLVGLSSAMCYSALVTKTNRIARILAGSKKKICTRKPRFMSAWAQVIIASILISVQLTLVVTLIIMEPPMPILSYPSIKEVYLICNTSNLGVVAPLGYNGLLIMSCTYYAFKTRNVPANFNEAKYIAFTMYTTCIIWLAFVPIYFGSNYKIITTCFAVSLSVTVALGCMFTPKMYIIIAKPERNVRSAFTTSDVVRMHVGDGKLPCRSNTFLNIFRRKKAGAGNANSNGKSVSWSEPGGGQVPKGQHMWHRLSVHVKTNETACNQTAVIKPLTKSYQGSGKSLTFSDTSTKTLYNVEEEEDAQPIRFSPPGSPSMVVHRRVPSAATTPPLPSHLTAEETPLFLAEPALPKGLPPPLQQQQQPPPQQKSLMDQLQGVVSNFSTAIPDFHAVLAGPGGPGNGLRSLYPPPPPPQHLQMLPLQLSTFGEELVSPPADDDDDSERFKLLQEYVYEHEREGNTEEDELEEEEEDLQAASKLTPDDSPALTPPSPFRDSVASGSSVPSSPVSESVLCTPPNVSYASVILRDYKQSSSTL
T1 sequence (Q14832 whole entry): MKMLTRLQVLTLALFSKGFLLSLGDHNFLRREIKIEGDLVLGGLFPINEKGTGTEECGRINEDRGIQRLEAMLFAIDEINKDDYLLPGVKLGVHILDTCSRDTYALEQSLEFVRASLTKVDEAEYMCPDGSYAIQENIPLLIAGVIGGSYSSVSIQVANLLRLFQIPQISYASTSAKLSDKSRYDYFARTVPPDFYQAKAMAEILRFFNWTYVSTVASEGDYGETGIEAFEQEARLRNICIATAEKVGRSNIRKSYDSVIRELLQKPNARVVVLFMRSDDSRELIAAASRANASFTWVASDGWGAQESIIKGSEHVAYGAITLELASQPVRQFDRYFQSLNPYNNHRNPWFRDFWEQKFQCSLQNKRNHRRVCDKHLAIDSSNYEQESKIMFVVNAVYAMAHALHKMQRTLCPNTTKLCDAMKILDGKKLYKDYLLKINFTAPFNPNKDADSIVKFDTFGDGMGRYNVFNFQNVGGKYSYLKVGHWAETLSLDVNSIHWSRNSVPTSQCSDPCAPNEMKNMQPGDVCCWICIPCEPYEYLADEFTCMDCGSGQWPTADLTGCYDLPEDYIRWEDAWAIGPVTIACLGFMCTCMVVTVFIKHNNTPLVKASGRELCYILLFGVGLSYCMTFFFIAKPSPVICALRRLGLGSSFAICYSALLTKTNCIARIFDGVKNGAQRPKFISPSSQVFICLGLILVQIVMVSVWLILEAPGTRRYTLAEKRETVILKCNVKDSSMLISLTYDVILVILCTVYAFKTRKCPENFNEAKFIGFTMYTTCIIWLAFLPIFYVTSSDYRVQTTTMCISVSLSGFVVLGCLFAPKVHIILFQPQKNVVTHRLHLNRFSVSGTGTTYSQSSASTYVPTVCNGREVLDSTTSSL
Sequence of Metabotropic glutamate receptor 8 (O00222 whole entry): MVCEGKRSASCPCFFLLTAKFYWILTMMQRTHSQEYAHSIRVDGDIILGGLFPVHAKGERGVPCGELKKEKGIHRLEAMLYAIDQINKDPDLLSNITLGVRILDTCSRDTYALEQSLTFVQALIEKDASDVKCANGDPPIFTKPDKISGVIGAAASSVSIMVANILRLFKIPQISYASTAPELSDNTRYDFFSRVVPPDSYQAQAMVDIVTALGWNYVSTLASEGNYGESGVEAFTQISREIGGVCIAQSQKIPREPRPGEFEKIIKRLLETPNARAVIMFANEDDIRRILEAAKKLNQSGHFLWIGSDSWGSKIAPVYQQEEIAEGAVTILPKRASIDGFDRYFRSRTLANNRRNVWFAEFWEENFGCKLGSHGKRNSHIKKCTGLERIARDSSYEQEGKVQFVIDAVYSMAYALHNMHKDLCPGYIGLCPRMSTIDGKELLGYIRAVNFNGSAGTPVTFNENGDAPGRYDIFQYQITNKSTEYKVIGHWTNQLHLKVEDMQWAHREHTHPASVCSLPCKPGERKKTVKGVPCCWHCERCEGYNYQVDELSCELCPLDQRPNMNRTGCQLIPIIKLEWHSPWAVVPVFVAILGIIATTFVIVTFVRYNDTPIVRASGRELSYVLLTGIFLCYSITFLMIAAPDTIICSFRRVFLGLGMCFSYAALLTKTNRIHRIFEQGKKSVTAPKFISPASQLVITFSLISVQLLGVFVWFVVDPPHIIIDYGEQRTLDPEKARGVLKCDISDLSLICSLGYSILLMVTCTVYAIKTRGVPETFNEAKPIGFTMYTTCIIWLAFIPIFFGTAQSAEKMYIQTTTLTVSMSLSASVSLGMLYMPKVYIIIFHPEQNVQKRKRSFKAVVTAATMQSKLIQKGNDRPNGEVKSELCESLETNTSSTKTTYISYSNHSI
T2 sequence (Q14416 whole entry): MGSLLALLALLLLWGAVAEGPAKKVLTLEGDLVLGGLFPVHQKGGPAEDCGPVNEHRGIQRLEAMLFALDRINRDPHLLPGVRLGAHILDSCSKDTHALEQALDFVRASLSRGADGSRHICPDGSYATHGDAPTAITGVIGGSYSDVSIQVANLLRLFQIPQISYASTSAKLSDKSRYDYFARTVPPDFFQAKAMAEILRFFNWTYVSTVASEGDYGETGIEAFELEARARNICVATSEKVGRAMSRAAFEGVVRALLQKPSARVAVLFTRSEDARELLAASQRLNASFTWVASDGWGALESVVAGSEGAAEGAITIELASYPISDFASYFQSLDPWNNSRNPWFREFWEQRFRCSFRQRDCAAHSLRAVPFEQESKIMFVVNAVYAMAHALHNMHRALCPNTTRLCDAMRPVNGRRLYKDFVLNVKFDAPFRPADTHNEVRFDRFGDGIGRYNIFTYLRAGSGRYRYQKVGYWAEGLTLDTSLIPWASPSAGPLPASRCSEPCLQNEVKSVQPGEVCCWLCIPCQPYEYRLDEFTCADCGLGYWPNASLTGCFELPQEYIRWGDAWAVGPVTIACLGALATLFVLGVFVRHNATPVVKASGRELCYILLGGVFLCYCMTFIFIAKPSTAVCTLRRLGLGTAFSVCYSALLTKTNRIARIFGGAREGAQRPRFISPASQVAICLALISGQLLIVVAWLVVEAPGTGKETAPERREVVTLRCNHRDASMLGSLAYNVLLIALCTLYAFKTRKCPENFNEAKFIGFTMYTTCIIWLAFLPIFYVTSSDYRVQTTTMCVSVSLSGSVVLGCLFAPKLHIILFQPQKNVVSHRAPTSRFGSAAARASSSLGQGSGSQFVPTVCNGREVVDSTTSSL
Sequence of Metabotropic glutamate receptor 4 (Q14833 whole entry): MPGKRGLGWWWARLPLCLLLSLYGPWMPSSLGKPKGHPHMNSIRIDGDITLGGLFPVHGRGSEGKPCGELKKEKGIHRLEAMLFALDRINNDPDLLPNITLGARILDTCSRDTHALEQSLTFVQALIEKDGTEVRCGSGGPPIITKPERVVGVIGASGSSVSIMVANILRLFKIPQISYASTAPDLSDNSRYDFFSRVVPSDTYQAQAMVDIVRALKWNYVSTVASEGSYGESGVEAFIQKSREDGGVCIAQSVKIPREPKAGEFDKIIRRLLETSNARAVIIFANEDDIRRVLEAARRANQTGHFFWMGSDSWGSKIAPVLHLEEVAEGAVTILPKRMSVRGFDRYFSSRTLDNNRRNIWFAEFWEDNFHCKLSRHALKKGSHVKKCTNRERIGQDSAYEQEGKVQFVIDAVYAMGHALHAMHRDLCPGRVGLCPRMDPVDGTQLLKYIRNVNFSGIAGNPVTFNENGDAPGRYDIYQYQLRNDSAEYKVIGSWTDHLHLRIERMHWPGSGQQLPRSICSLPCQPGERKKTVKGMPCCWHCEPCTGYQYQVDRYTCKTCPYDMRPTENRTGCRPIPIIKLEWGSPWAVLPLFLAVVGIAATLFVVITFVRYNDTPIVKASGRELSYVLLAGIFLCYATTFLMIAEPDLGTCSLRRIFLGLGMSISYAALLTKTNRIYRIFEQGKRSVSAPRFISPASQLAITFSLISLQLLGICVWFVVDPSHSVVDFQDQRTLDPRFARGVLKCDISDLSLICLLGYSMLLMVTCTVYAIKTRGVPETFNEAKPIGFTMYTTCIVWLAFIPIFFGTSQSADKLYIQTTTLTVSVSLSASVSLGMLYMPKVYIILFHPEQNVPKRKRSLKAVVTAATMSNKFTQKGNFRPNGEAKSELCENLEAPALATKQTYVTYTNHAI

SMILES	IC50 [1] [nM]	Ki [2] [nM]	Ki [3] [nM]	IC50 [4] [nM]	IC50 [5] [nM]	EC50 [6] [nM]	EC50 [7] [nM]	IC50 [13] [nM]	EC50 [14] [nM]	EC50 [15] [nM]	EC50 [16] [nM]	EC50 [17] [nM]	EC50 [18] [nM]	EC50 [19] [nM]	IC50 [20] [nM]	ED50 [8] [mg/kg]	ED50 [9] [mg/kg]	ED50 [10] [mg/kg]	No. of mice effected/No. of treated [11]	No. of mice effected/No. of treated [12]
N[C@@]1(C(=O)O)CS[C@H]2[C@H](C(=O)O)[C@H]21 (stereo in doubt; (+)-10) [LY-389795]	792	170	819	–	–	–	–	–	–	–	–	–	–	–	–	–	–	–	–	–
N[C@@]1(C(=O)O)CO[C@H]2[C@H](C(=O)O)[C@H]21 (stereo in doubt; (+)-9) [LY-379268]	5040	1040	2000	–	–	–	–	–	–	–	–	–	–	–	–	–	–	–	–	–
N[C@@]1(C(=O)O)CC[C@H]2[C@H](C(=O)O)[C@H]21 [EGLUMETAD]	254	93.3	74.9	> 100000	–	11.1	38	> 100000	> 100000	> 100000	2990	> 100000	> 100000	11500	> 100000	–	–	–	–	–

Stronger by IC50 [1], values ahead:

IC50 [1] [nM]	Ki [2] [nM]	Ki [3] [nM]	IC50 [4] [nM]	IC50 [5] [nM]	EC50 [6] [nM]	EC50 [7] [nM]	IC50 [13] [nM]	EC50 [14] [nM]	EC50 [15] [nM]	EC50 [16] [nM]	EC50 [17] [nM]	EC50 [18] [nM]	EC50 [19] [nM]	IC50 [20] [nM]	SMILES	ED50 [8] [mg/kg]	ED50 [9] [mg/kg]	ED50 [10] [mg/kg]	No. of mice effected/No. of treated [11]	No. of mice effected/No. of treated [12]
15	5.8	14.1	> 100000	> 100000	2.69	4.58	> 100000	21100	> 100000	401	> 100000	> 100000	1690	–	N[C@@]1(C(=O)O)CO[C@H]2[C@H](C(=O)O)[C@H]21 (stereo in doubt; (-)-9) [LY-379268]	19	6	26	10	10
26.1	9.4	67.2	> 100000	> 100000	–	–	> 100000	–	–	–	–	–	–	–	N[C@@]1(C(=O)O)CS[C@H]2[C@H](C(=O)O)[C@H]21 (racemic) [LY-389795]	–	–	–	–	–
8.4	4.7	40.6	–	–	3.91	7.63	–	> 100000	> 100000	2430	> 100000	> 100000	7340	–	N[C@@]1(C(=O)O)CS[C@H]2[C@H](C(=O)O)[C@H]21 (stereo in doubt; (-)-10) [LY-389795]	14	15	14	10	10
29	14.3	36.5	–	–	–	–	–	–	–	–	–	–	–	–	N[C@@]1(C(=O)O)CO[C@H]2[C@H](C(=O)O)[C@H]21 (racemic) [LY-379268]	–	–	–	–	–
